High-throughput results (PubChem BioAssay)
Shown are actives, neighbours in structure and some others; about 0.55% of the full set was active somewhere.
OXTR ag: activates the human oxytocin receptor. 0.32% of 320,000 active. activation, % at 3 µM. AID 2435. P30559. CHO-OTR cells, Fluo-8 calcium fluorescence; normalized: DMSO 0%, oxytocin 100%;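 active means activation above the mean of all tested compounds plus 3 SD, cutoff set per screening run, cut at about 20% in these data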;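 further: peak over basal fluorescence ratio from a 100 s FLIPR kinetic read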
Target sequence (P30559 whole entry, looked up): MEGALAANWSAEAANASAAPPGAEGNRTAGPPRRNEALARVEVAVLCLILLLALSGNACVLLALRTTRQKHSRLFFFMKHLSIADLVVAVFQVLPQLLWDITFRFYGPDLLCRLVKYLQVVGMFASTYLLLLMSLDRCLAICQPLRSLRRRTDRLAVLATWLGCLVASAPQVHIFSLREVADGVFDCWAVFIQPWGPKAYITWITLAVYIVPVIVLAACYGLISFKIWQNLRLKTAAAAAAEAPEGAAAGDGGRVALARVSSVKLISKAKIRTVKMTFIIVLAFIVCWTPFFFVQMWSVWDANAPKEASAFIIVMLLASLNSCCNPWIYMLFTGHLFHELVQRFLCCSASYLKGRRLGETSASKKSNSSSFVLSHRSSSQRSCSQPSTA
zfTRPN1 agonist: activates the zebrafish TRPN1 channel | HEK293 zebrafish TRPN1-YFP, Fluo-8 calcium fluorescence; 100% = response to 87 µM carbachol | activation, % at 3 µM | 0.18% of 220,000 active | AID 1424;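 active means activation above its plate's cutoff, the mean activation of test wells on that plate plus 3 SD, cut at about 19% in these data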;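 further: 0% = DMSO alone and 100% = 87 µM carbachol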
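System: zebrafish TRPN1-YFP in HEK293 cells / Dosing: 3 µM single point / Timing: dye loading 1 h at 37 °C, then 30 min room temperature / Signal: Fluo-8 calcium fluorescence, excitation 470-495 nm, emission 515-575 nm / Read-out basis: percent activation from peak over basal fluorescence ratio, control-normalized / Control set: high carbachol 87 µM, low DMSO alone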
OXTR potentiator: potentiators of human oxytocin receptor; CHO-OTR cells, Fluo-8 calcium fluorescence, potentiator mode; 0% = oxytocin EC15, 100% = EC100; activation, % at 3 µM; 0.061% of 320,000 active; P30559; AID 2445;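 active means activation above that plate's cutoff, the mean activation of tested compounds plus 3 SD, cut at about 6.6% in these data, passing the limit was not always enough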;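 further: 100% uses oxytocin at 75 nM as the full agonist control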
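Measured by – Fluo-8 calcium dye fluorescence · Test system – human OTR in CHO cells · Dosing – one concentration, 3.0 µM compound · Controls – EC15 oxytocin alone as 0%, 75 nM oxytocin as 100% · Evaluation – normalized max/min fluorescence ratio, % activation · Timing – 6 min pre-incubation, 100 s read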
TRPML3 ag: agonists of human TRPML3 channel | Q8TDD5 | HEK293 TRPML3-YFP, Fluo-8 calcium fluorescence; 100% = the carbachol control signal | activation, % at 3 µM | 0.29% of 220,000 active | AID 1448;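 active means activation above its plate's cutoff, the mean activation of the plate's test wells plus 3 SD, cut at about 12% in these data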;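 further: 0% = DMSO only wells and 100% = carbachol wells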
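Material: HEK293 cells stably carrying human TRPML3-YFP; compound dosing: single dose, 3 µM final nominal compound, 0.3% DMSO final; incubation: 1-h 37 °C dye load, 5-s basal, 120-s post-compound reads; technique: Fluo-8 intracellular calcium fluorescence, excitation 470-495 nm, emission 515-575 nm; read-out basis: percent activation from peak-to-basal fluorescence ratio, scaled between DMSO and carbachol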
V1R ag counter: activates human V1a receptor in oxytocin agonist counter-screen; P37288; CHO-V1R cells, Fluo-8 calcium fluorescence, agonist mode; 0% DMSO, 100% 3 nM vasopressin; activation, % at 3 µM; 0.25% of 320,000 active; AID 2797;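 active means activation above the mean activation of all tested compounds plus 3 SD, per screening run, cut at about 20% in these data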;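 further: signal is peak over basal fluorescence ratio across a 100 second FLIPR read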
TRPN1 counter: counter-screen for TRPML3 agonists: agonists of zebrafish TRPN1 channel; shares compounds with TRPML3 ag; HEK293 zebrafish TRPN1-YFP, Fluo-8 calcium fluorescence; scaled: carbachol wells 100%, DMSO wells 0%; activation, % at 3 µM; 10% of 310 active;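 active means mean activation over replicates above a set limit taken from the earlier TRPN1 channel primary screen, cut at about 19% in these data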;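 further: 100% = carbachol and 0% = 0.3% DMSO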
TRPML3 confirm: human TRPML3 agonism, confirmation; 80% of 310 active; shares compounds with TRPML3 ag; activation, % at 3 µM; HEK293 TRPML3-YFP, Fluo-8 calcium fluorescence; 100% set by carbachol, 0% by DMSO; AID 1526;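 active means activation above a set limit derived from the earlier primary screen, cut at about 12% in these data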
An asterisk follows results filed as active; . = no result given.

SMILES	OXTR ag	zfTRPN1 agonist	OXTR potentiator	TRPML3 ag	V1R ag counter	TRPN1 counter	TRPML3 confirm
COc1ccc(-n2c(SCC(=O)Nc3ccc(Br)cc3)nc(O)cc2=O)cc1	0	2	-4	1	3	.	.
COc1ccc(S(=O)(=O)N2CCCCC2)cc1C(C)C	-2	3	-13	74*	0	-2	138*
COc1ccc(NC(=O)OCCn2c([N+](=O)[O-])cnc2C)cc1	-1	0	-3	0	0	.	.
O=C1NC(=O)C(CC(=O)N(Cc2ccco2)C2(C(=O)NC3CCCC3)CCCCC2)N1 (stereo not given)	-1	3	-13	1	0	.	.
CCc1nnc(NC(=O)COc2ccc(N(C)S(=O)(=O)c3ccc(C)cc3)cc2)s1	.	1	.	23*	.	2	63*
Cc1ccc(S(=O)(=O)N2CCc3ccccc3C2CN2C(=O)c3ccccc3C2=O)cc1 (stereo not given)	-1	1	-16	22*	-1	-1	13*
N#C/C(=N/Nc1ccccc1[N+](=O)[O-])C(N)=S	20	13	-19	12*	15	20*	8
O=c1cc(C(F)(F)F)[nH]c2c(C(F)(F)F)cccc12	16	5	-19	15*	14	29*	13*
Cc1ccc(S(=O)(=O)N2CCC(C)CC2)cc1[N+](=O)[O-]	.	-1	.	93*	.	1	87*
Cc1nn(-c2ccccc2)c(N)c1Sc1cccc([N+](=O)[O-])c1	-1	3	-12	0	2	.	.
COc1ccc(C(=O)N(NC(=O)Oc2ccccc2)C(C)(C)C)cc1	-2	0	-4	13*	1	0	0
Cc1cc(-c2nnc(SCC(=O)Nc3ccc(Br)cc3F)n2N)n[nH]1	0	.	0	.	1	.	.
Cc1cccc(NC(=S)NC(=O)CCc2ccccc2)c1	-3	-1	-9	0	-1	.	.
CCN(CC)c1ccc(C(=O)O)cc1	0	0	-9	0	1	.	.
COc1cc(C)nc(N(C)S(=O)(=O)c2ccccc2Cl)n1	0	3	-1	28*	1	4	67*
CC(Oc1cccc(Cl)c1)C(=O)Nc1ccc(S(=O)(=O)NC2=NCCCCC2)cc1 (stereo not given)	14	.	-16	.	10	.	.
Nc1nc2ccccc2n1CCOc1ccc(Cl)cc1	6	.	-8	.	6	.	.
COc1ccc(C2C(C(C)=O)=C(C)N=c3s/c(=C\c4cc(C)n(C)c4C)c(=O)n32)c(OC)c1 (stereo not given)	35*	16	-24	16*	40*	28*	18*
O=c1cc(C(F)(F)F)[nH]c2ccc(OC(F)(F)F)cc12	16	17	-21	12*	9	26*	9
OCCC1CN(C2CCC2)CCN1Cc1ccc(F)c(F)c1 (stereo not given)	0	.	-4	.	1	.	.
O=C(NCCN1CCOCC1)C(=O)NCC1OCCCN1S(=O)(=O)c1cc(F)ccc1F (stereo not given)	0	.	-2	.	1	.	.
Cc1ccc(N/C(N)=N/c2nc(C)cc(C)n2)cc1	7	9	-12	15*	7	31*	20*
COc1ccc(S(=O)(=O)N2CCCCCC2)cc1N(C)S(=O)(=O)c1ccccc1	0	2	-11	70*	4	2	74*
CCOc1cc(S(=O)(=O)N2CCCCCC2)ccc1F	-1	-1	-7	15*	-1	0	22*
CCCCN(C)C(=S)Nc1ccsc1C(=O)OC	-2	-2	-4	-1	-1	.	.
SMILES	OXTR ag	zfTRPN1 agonist	OXTR potentiator	TRPML3 ag	V1R ag counter	TRPN1 counter	TRPML3 confirm
O=C(NC(=S)NCCc1ccccc1)c1cccc(Cl)c1	0	.	-11	.	2	.	.
COc1ccc(/C=C2/CCc3ccccc3C2=O)cc1CN1CCOCC1	-2	0	-9	-1	0	.	.
COc1ccc(CCN2C(=O)CSC2=Nc2ccc(C(C)C)cc2)cc1OC	0	5	-15	13*	8	5	14*
O=C(O)C1CCCC2CN3CCc4c([nH]c5ccccc45)C3C(O)C21 (stereo not given)	1	.	-10	.	0	.	.
COc1ccc2c(c1)C(C)CC(C)(C)N2C(=O)CSc1nc2ccccc2s1 (stereo not given)	-1	0	-13	18*	1	-1	33*
Cc1ccc(S(=O)(=O)N(C)c2ccc(OCC(=O)Nc3nnc(C4CC4)s3)cc2)cc1	.	0	.	44*	.	1	53*
O=C(NCC(c1ccco1)N1CCCCC1)c1ccc(S(=O)(=O)Nc2ccccc2)cc1 (stereo not given)	6	.	-6	.	5	.	.
O=C(COc1ccc(Br)cc1)OCCN1CCCCC1	0	.	-10	.	0	.	.
O=C1c2ccccc2CCCC12N=NCC2c1cccc2ccccc12 (stereo not given)	1	-2	-9	56*	-1	-2	67*
COc1ccc(CCNC(=O)COc2ccc(N(C)S(=O)(=O)c3ccc(Cl)cc3)cc2)cc1	.	2	.	44*	.	3	41*
Cc1ccc(-n2nc3c(Cl)nnc(C)c3c2C)cc1	-3	-2	-2	13*	0	-2	0
CCN(CC)C(=O)c1ccccc1NS(=O)(=O)c1cccs1	0	.	0	.	0	.	.
Cc1cc(OCC(=O)OCC(=O)NCC2CCCO2)ccc1Cl (stereo not given)	4	.	-6	.	2	.	.
Cc1cc(C)c(C(=O)c2ccc(C(=O)N(C(C)C)C(C)C)cc2)c(C)c1	-2	-2	-7	18*	-2	4	74*
CCCCN1CC(=O)N2[C@H](c3ccc(OC)cc3)[C@@H]3C(=O)N(CC)C(=O)[C@@H]3[C@]2(C)C1=O	0	.	4	.	1	.	.
Cc1cc2nc3c(=O)[nH]c(=O)[nH]c3nc2c([N+](=O)[O-])c1N	.	15	.	12*	.	7	5
Cc1ccc(S(=O)(=O)N2CCCCCC2)cc1[N+](=O)[O-]	-3	-1	-6	12*	-2	-1	19*
CCOC(=O)CSc1nc2c(sc(=S)n2-c2ccccc2OC)c(=O)n1Cc1ccco1	1	12	-3	40*	0	16	59*
CC(C)(C)C(=O)Cn1ncc(Br)c(Br)c1=O	.	-2	.	0	.	.	.
COc1ccc(-c2cc(C(=O)Nc3c(F)cc(F)cc3Br)no2)cc1	-1	.	-6	.	0	.	.
